Data taken from paper PMC6900553 (Acta Pharmaceutica Sinica. B, 2019).

Columns and labels:
[1] = Caco-2 cell permeability assay; settings: human
[2] = Metabolic stability in monkey liver microsomes; assay type: in vitro ADME; settings: pH 7.4
Procedure, shortened: (§1)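 Liver microsomes were incubated in PBS pH 7.4 at 37 °C with test compound at 1 μmol/L final (1.5 μmol/L in the microsome pre-mix, 0.75 mg/mL microsomes). The reaction was started with NADPH (6 mmol/L stock). Samples at 0, 5, 15, 30 and 45 min were quenched with acetonitrile containing internal standard, vortexed, centrifuged and analysed by LC–MS/MS. Results were expressed as % parent remaining, giving t1/2.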

[3] = test system: A431 human tumor xenografts; test: A431 human tumor xenograft study in nude mice; assay type: in vivo; settings: A431 xenograft tumor tissue protein, Western blot
Procedure, shortened: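 Athymic BALB/c nude mice, 4–6 weeks old, were implanted s.c. at one site with 1.5 × 10^7 A431 cells under anaesthesia. At 100–200 mm3, mice were randomised into four groups. Saline vehicle (0.1 mL/10 g) or test compound at 10 or 40 mg/kg was given i.g. daily for 27 days. Caliper tumour size and body weight were recorded every 2 days. Excised tumours were weighed, RIPA-extracted and Western blotted; mean ± SD, n = 3.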

[4] = Metabolic stability in rat liver microsomes; assay type: in vitro ADME; settings: pH 7.4
Procedure, shortened: as §1

[5] = Metabolic stability in mouse liver microsomes; assay type: in vitro ADME; settings: pH 7.4
Procedure, shortened: as §1

[6] = Metabolic stability in dog liver microsomes; assay type: in vitro ADME; settings: pH 7.4
Procedure, shortened: as §1

[7] = Pharmacokinetic study in rats; assay type: in vivo; settings: Sprague-Dawley, rat, plasma; for AUC: mean ± SD, n = 3

Structure (SMILES) | Papp A→B at 90 min, 10 μmol/L [1] | Papp B→A at 90 min, 10 μmol/L [1] | efflux ratio at 90 min, 10 μmol/L [1] | half-life at 1 μmol/L [2] | p-EGFR and p-AKT in tumor extracts [3] | half-life at 1 μmol/L [4] | half-life at 1 μmol/L [5] | half-life at 1 μmol/L [6] | MRT inf ([7]; iv, 10 mg/kg) | AUC ([7]; iv, 10 mg/kg, AUCINF_plasma, i.v. 10 mg/kg) | AUC ([7]; iv, 10 mg/kg, AUClast_plasma, i.v. 10 mg/kg) | bioavailability ([7]; oral, 40 mg/kg) | Cmax ([7]; po, 40 mg/kg) | Tmax ([7]; po, 40 mg/kg) | half-life ([7]; po, 40 mg/kg) | AUC ([7]; po, 40 mg/kg, AUCINF_plasma, p.o. 40 mg/kg) | AUC ([7]; po, 40 mg/kg, AUClast_plasma, p.o. 40 mg/kg)
COCCc1ccc(OCC(O)CNC(C)C)cc1 (stereo not shown) [Metoprolol] | 40.04 ± 0.05 ×10⁻⁶ cm/s | 30.92 ± 0.03 ×10⁻⁶ cm/s | 0.77 |  |  |  |  |  |  |  |  |  |  |  |  |  | 
CC[C@H]1OC(=O)[C@H](C)[C@@H](O[C@H]2C[C@@](C)(OC)[C@@H](O)[C@H](C)O2)[C@H](C)[C@@H](O[C@@H]2O[C@H](C)C[C@H](N(C)C)[C@H]2O)[C@](C)(O)C[C@@H](C)C(=O)[C@H](C)[C@@H](O)[C@]1(C)O [Erythromycin] | 0.09 ± 0.03 ×10⁻⁶ cm/s | 22.18 ± 0.02 ×10⁻⁶ cm/s | 240 |  |  |  |  |  |  |  |  |  |  |  |  |  | 
COc1cc2ncnc(Nc3ccc(F)c(Cl)c3)c2cc1OCCCN1CCOCC1 [Gefitinib] | 8.37 ± 0.01 ×10⁻⁶ cm/s | 15.52 ± 0.02 ×10⁻⁶ cm/s |  | 4.66 min | clearly inhibited | 21.2 min | 8.38 min | 34.5 min | 272 ± 11.4 min | 7800 ± 1460 ng·h/mL | 7720 ± 1430 ng·h/mL | 66.5 ± 22.8% | 1480 ± 395 ng/mL | 260 ± 173 min | 231 ± 21 min | 20800 ng·h/mL | 20500 ng·h/mL
